Experimental data taken from ChEMBL document CHEMBL3808351, “Synthesis, biological evaluation, and physicochemical property assessment of 4-substituted 2-phenylaminoquinazolines as Mer tyrosine kinase inhibitors” (Bioorg Med Chem, 2016).
≈ marks a conversion by molar mass, not a printed value.

Columns and labels:
[1] = biological target: T1, Tyrosine-protein kinase Mer (Homo sapiens, UniProt Q12866); test: Inhibition of MERTK (unknown origin) using EFPIYDFLPAKKK-CONH2 as substrate and ATP after 180 mins by microfluidic capillary electrophoresis method
T1 sequence (Q12866 whole entry): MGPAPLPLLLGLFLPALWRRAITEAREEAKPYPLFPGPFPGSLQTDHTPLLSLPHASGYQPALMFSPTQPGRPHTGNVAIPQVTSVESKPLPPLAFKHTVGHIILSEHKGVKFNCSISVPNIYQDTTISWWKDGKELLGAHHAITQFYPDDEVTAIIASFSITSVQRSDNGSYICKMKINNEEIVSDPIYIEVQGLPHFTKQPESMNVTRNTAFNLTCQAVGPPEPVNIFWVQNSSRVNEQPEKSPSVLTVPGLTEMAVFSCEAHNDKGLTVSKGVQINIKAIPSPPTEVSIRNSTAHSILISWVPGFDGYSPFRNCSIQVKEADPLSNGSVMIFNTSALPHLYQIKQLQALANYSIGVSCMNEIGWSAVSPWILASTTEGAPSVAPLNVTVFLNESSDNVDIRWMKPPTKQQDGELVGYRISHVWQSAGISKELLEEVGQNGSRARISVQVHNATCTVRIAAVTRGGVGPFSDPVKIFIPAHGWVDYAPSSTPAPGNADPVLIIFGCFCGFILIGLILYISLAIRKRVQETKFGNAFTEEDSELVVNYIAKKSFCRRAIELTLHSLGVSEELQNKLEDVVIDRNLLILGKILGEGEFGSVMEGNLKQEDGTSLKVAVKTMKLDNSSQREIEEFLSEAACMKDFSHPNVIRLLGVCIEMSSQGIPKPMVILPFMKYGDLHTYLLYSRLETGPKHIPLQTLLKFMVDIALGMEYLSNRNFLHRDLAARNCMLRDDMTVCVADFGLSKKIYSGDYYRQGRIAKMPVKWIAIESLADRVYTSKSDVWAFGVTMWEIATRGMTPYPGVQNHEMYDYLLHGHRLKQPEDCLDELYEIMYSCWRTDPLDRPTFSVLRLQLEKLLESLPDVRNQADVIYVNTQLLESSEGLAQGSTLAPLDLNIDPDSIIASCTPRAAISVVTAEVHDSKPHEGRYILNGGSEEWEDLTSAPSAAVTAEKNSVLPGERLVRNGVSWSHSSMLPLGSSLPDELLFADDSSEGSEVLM

[2] = n-octanol-water partition co-efficient, log P of the compound after 24 hrs by HPLC analysis; assay type: physicochemical
[3] = Solubility of the compound in phosphate buffer at pH 7.4 by HPLC-UV method; assay type: physicochemical
Outline: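 Compound stock was 10 mg/mL in DMSO. It was diluted into pH 7.4 phosphate buffer to a final 1% DMSO and stirred 4 h at room temperature, then spun at 10,000 rpm for 5 min. The saturated supernatant was read by HPLC-UV at 254 nm on a C18 column with a MeOH/water gradient. Concentration was taken from an acetonitrile standard curve spanning 0.20–50 µg/mL. Samples were run in triplicate.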

A549 = test: Antiproliferative activity against human A549 cells after 48 hrs by SRB method; assay type: functional; conditions: A549, 48 h
[4] = Antiproliferative activity against human DU145 cells after 48 hrs by SRB method; assay type: functional; conditions: DU-145, 48 h
KB = test: Antiproliferative activity against human KB cells after 48 hrs by SRB method; assay type: functional
[5] = Antiproliferative activity against human KBVIN cells after 48 hrs by SRB method; assay type: functional

Row | SMILES | IC50 [1] [µM] | logP [2] | solubility [3] [µg/mL] | further results
1 | Fc1ccc(Nc2nc(N3CCOCC3)c3ccccc3n2)cc1 | > 30 | – | – | –
2 | COc1ccc(N(C)c2nc(N3CCOCC3)c3ccccc3n2)cc1 | > 30 | – | – | –
3 | Fc1ccc(Nc2nc(NC3CCCC3)c3ccccc3n2)cc1 | – | > 5 | 1.54 (≈ 4.78 µM) | –
4 | COc1ccc(Nc2nc(NCCCO)c3ccccc3n2)cc1 | – | 2.54 | 95.6 (≈ 295 µM) | –
5 | CCCNc1nc(N(C)c2ccc(OC)cc2)nc2ccccc12 | – | > 5 | 3.43 (≈ 10.6 µM) | –
6 | Oc1ccc(Nc2nc(NC3CCCC3)c3ccccc3n2)cc1 | – | 3.95 | 3.1 (≈ 9.68 µM) | –
7 | COc1ccc(N(C)c2nc(NCC3CCOCC3)c3ccccc3n2)cc1 | > 30 | – | – | –
8 | COc1ccc(N(C)c2nc(NC3CCCC3)c3ccccc3n2)cc1 | – | > 5 | 1.11 (≈ 3.19 µM) | –
9 | Nc1ccc(Nc2nc(NCCCO)c3ccccc3n2)cc1 | > 30 | – | – | GI50 (A549): 17.1 µM; GI50 [4]: 20.8 µM
10 | CNc1nc(Nc2ccc(OC)cc2)nc2ccccc12 | – | 3.21 | 6.61 (≈ 23.6 µM) | –
11 | N#Cc1ccc(Nc2nc(NCCCO)c3ccccc3n2)cc1 | – | 2.84 | 7.52 (≈ 23.5 µM) | –
12 | N#Cc1ccc(Nc2nc(NC3CCCC3)c3ccccc3n2)cc1 | > 30 | – | – | GI50 (A549): > 31.3 µM; GI50 [4]: > 31.3 µM
13 | COc1ccc(Nc2nc(NC3CCCC3)c3ccccc3n2)cc1 | – | > 5 | 10.4 (≈ 31.1 µM) | –
14 | CCCNc1nc(Nc2ccc(OC)cc2)nc2ccccc12 | – | > 5 | 4.36 (≈ 14.1 µM) | –
15 | OCCCNc1nc(Nc2ccc(F)cc2)nc2ccccc12 | > 30 | – | – | GI50 (A549): 19.3 µM; GI50 [4]: 20.6 µM
16 | Nc1ccc(Nc2nc(N3CCOCC3)c3ccccc3n2)cc1 | > 30 | – | – | –
17 | CC(=O)O[C@H]1C(=O)[C@@]2(C)[C@H]([C@H](OC(=O)c3ccccc3)[C@]3(O)C[C@H](OC(=O)[C@H](O)[C@@H](NC(=O)c4ccccc4)c4ccccc4)C(C)=C1C3(C)C)[C@]1(OC(C)=O)CO[C@@H]1C[C@@H]2O [PACLITAXEL] | – | – | – | GI50 (A549): 0.0049 µM; GI50 (KB): 0.0026 µM; GI50 [5]: 0.948 µM
